Source: PubChem BioAssay (Sanford-Burnham Center for Chemical Genomics)
Scp1 inh: blocks human Scp-1 phosphatase activity | AID 493091 | Recombinant Scp1, phosphopeptide, malachite green phosphate absorbance | Q9GZU7 | 0.88% of 340,000 active | inhibition, % at 20 µM;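 active = inhibition above about 50% at 20 µM, limit read from the data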
Target sequence (Q9GZU7 76-261 limits assumed): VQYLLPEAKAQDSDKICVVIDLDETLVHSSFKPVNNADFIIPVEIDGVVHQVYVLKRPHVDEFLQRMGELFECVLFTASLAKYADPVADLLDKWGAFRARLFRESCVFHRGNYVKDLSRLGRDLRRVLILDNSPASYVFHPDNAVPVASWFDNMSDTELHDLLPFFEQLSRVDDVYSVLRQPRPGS
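Assay system: SCP-1 catalytic fragment, aa 76-261 | Buffer or medium: Tris acetate buffer pH 5.5 with MgCl2 and Tween-20 | Compound: One concentration, 20 µM, with 1.0% DMSO | Also added: Phospho 17-mer peptide substrate | Signal: Absorbance at 630 nm | Incubation: 45 min enzyme reaction at room temperature | Measure: % inhibition of SCP-1 phosphate liberation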
LMPTP block: LMPTP (human) inhibition; P24666; 0.22% of 360,000 active; inhibition, % at 20 µM; recombinant LMPTP-A, OMFP fluorogenic substrate, fluorescence intensity;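 active = compounds that cut the enzyme signal by at least half of the control window in the single-dose screen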
Target sequence (P24666 whole entry, looked up): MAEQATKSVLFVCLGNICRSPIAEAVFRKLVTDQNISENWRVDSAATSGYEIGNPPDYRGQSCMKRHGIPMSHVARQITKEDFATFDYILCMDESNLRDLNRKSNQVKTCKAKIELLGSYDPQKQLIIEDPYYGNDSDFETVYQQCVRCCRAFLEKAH
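material = LMPTP-A | quantity = 0.625 nM enzyme | reagent = OMFP substrate, 400 µM final | buffer or medium = Bis-Tris pH 6.0, DTT, detergent | detection = endpoint fluorescence intensity from OMFP dephosphorylation | dosing = single 20 µM dose | read-out basis = % inhibition relative to no-enzyme and uninhibited control wells | control set = no-enzyme and uninhibited controls | timing = 50 min at room temperature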
STEP inh: inhibitors of human striatal-enriched phosphatase STEP. recombinant STEP, OMFP fluorogenic substrate, fluorescence. inhibition, % at 20 µM. 0.25% of 360,000 active;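 active = inhibition at 20 µM, scaled per plate between control wells, above about 37%, limit read from the data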
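material = STEP tyrosine phosphatase | reagent = fluorogenic phosphatase substrate OMFP at 25 µM final | doses = single compound dose of 20 µM, 1% DMSO final | schedule = 20 min reaction, room temperature, in the dark | measured by = fluorescence, 480/540 nm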
DNMT1 block: blocks human DNA methyltransferase DNMT1 | 0.83% of 360,000 active | inhibition (reported as % activation of signal), % at 10 µM | AID 588458 | P26358 | DNMT1 molecular beacon, Hinp1I cleavage, fluorescence; in the data active = inhibition above about 50%
NadD inh: inhibitors of Staphylococcus aureus NadD; purified NadD enzyme, colorimetric absorbance read-out; inhibition, % at 20 µM; 0.78% of 360,000 active; AID 602399; in the data active = inhibition above about 26%
SUMO1 PPI mod: alters human SUMO1 binding to SIM partners; SUMO1 binding to a labelled peptide, TR-FRET, 1 h; 0.33% of 360,000 active; inhibition, % at 20 µM; in the data active = inhibition above about 37%
Target sequence (P63165 whole entry, looked up): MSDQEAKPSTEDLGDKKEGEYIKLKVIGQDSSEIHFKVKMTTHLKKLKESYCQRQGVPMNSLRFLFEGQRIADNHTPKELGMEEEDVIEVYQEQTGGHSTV
DNMT1 interf DR: counter-screen for DNMT1 inhibitors: spectral interference, dose response | molecular beacon fluorescence | AID 602382 | 200 tested, under 10 active | IC50, µM | shares compounds with DNMT1 block; call rule not given here
DNMT1 inh conf: DNMT1 inhibition confirmation, single concentration; inhibition, % at 10 µM; DNMT1 molecular beacon HinP1I cleavage, fluorescence; 8% of 2,300 active; shares compounds with DNMT1 block;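 active = average inhibition of at least 30% in the single-concentration confirmation test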
Beacon interf: counter-screen for DNMT1 inhibitors: spectral interference; DNMT1 molecular beacon spectral interference counterscreen, fluorescence 485/520; activation (fluorescence interference), % at 10 µM; shares compounds with DNMT1 block; 1% of 2,300 active; AID 602387;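 active = activation of at least 30% at 10 µM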;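 note: DNMT1 catalytic domain with a HinP1I cleavage step and a FAM/dabcyl DNA beacon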
Large screens that a line does not name were inactive (follow-up assays come after a bar, where shown). A selection: hits, their analogues and other compounds. The true share with any hit is near 2.4%.

CNC[C@H]1Oc2cc(Br)ccc2S(=O)(=O)N([C@@H](C)CO)C[C@@H]1C	none (no result: Scp1 inh)
CCC(=O)Nc1c(C#N)c2nc3ccccc3nc2n1-c1ccc(C)cc1	none
Cc1c(C(=O)OC/C(O)=C(\C#N)c2nc3ccccc3[nH]2)oc2ccccc12	none
N#Cc1c(N)nc2c(c1N)CC(CCl)O2 (stereo unspecified)	DNMT1 block 93 | DNMT1 inh conf inactive | Beacon interf inactive
COc1cc(/C=C2\SC(=O)N(c3ccc(Cl)cc3)C2=O)cc([N+](=O)[O-])c1O	Scp1 inh 54.9, LMPTP block 84.2, STEP inh 97.0, DNMT1 block 86.1, NadD inh 59.6, SUMO1 PPI mod 105.5 | DNMT1 inh conf inactive | Beacon interf inactive
CCOC(=O)CSc1nsc(SCC(=O)OCC)c1C#N	DNMT1 block 76 | DNMT1 inh conf inactive | Beacon interf inactive
COC(=O)c1nnn(-c2nonc2N)c1CN1CCc2ccccc21	none
CCc1cc(C(=O)N=Nc2c(O)[nH]c3ccc([N+](=O)[O-])cc23)c2ccccc2n1	none
Cc1ccc(/C=N/NC(=O)c2c[nH]c3ccccc23)s1	none
CCOC(=O)c1sc(NC(=O)/C=C/c2c(F)cccc2Cl)nc1C	DNMT1 block 60 | DNMT1 inh conf inactive | Beacon interf inactive
NC(=O)c1ccc(NC(=O)c2ccc3c(c2)CCN3S(=O)(=O)c2ccccc2)cc1	none
CCOc1ccc(NC(=S)NC(=O)/C=C/c2ccc(C)cc2)c([N+](=O)[O-])c1	DNMT1 block 53.3 | DNMT1 inh conf inactive | Beacon interf inactive
CC(=O)Nc1cccc(-c2ccnc3c2CC(C(=O)Nc2ccc(Cl)cc2)O3)c1 (stereo unspecified)	none (no result: Scp1 inh)
N#C/C(=C\c1ccc(OCC(N)=O)cc1)S(=O)(=O)c1ccccc1	none
O=C(CSc1ncnc2sc3c(c12)CCCCC3)NCc1ccco1	none
Cc1ccc(S(=O)(=O)N2CCCCC2)cc1C(=O)Nc1ccc(S(=O)(=O)Nc2ncccn2)cc1	none
COc1ccc(C(=O)N2CCC2(C)C(=O)O)cc1F (stereo unspecified)	none (no result: Scp1 inh)
CCc1nc2ccc(C(=O)NCCc3ccco3)cc2nc1CC	none
O=C(NCCCNC(=O)c1cnccn1)c1ccc(Cl)cc1	none
N#Cc1c(SCC(=O)Nc2nccs2)nc2c(c1-c1ccco1)CCCC2	DNMT1 block 59.8 | DNMT1 inh conf inactive | Beacon interf inactive
O=C(CSc1nnc(-c2ccco2)o1)N1CCCCC1	none
Cc1ccc(-c2nc3ccccc3s2)cc1NC(=S)NC(=O)/C=C/c1ccco1	DNMT1 block 54.2 | DNMT1 inh conf inactive | Beacon interf inactive
COc1ccc(S(=O)(=O)N2CCOCC2)cc1NC(=O)c1ccc(OC(F)F)cc1	none
COC(=O)N/N=C/c1cc(C)n(-c2ccccc2)c1C	none
CCCCC1=CC2=C(c3ccco3)C(=O)C(C)(OC(=O)c3ccc(OC)cc3)C(=O)C2=CN1Cc1ccco1 (stereo unspecified)	DNMT1 block 56, NadD inh 37 | DNMT1 inh conf inactive | Beacon interf inactive
CC(C)C[C@H]1CNC(=S)N1C[C@H]1CCCN1C[C@H](CC(C)C)N1C[C@H](Cc2ccccc2)N(CCc2ccccc2)C1=S	none (no result: Scp1 inh)
COc1cc(/C=C2/SC(=O)N(Cc3ccccc3Cl)C2=O)ccc1OCc1ccncc1	DNMT1 block 63.9 | DNMT1 inh conf inactive | Beacon interf inactive
COc1ccc(-c2csc(Nc3ccc(S(N)(=O)=O)cc3)n2)cc1OC	DNMT1 block 63.3 | DNMT1 inh conf inactive | Beacon interf inactive
Cn1nnnc1SCC(=O)NCc1ccco1	none
c1ccc(-c2cnn3c(-c4ccccc4)c(-c4ccccc4)nc3n2)cc1	DNMT1 block 178 | DNMT1 inh conf inactive | Beacon interf 60
Cc1cccc(NC(=O)CN2C(=O)/C(=C3\SC(=S)N(CC4CCCO4)C3=O)c3ccccc32)c1 (stereo unspecified)	none
CC1(C)OC2CC3C4CC=C5CC(O)CCC5(C)C4CCC3(C)C2(C(=O)CO)O1 (stereo unspecified)	DNMT1 block 67 | DNMT1 inh conf inactive | Beacon interf inactive
CCC(NC(=O)c1cccc(Cn2nc(C)c([N+](=O)[O-])c2C)c1)c1ccc(C(C)C)cc1 (stereo unspecified)	DNMT1 block 54.8 | DNMT1 inh conf inactive | Beacon interf inactive
COc1ccc(CNC(=O)C2CCCN(C(=O)Nc3ccc(OC)cc3)C2)cc1 (stereo unspecified)	none
CCOc1ccc(NC(=O)CCN2CCN(S(=O)(=O)c3ccc(Cl)cc3)CC2)cc1	none
CCOc1ccc2nc(NC(=O)CN3CCN(C)CC3)sc2c1	DNMT1 block 73 | DNMT1 inh conf inactive | Beacon interf inactive
CCOc1ccccc1-n1nnnc1SCC(=O)NC(=O)NCc1ccco1	DNMT1 block 60 | DNMT1 inh conf inactive | Beacon interf inactive
NC(=O)CC(NC(=O)c1ccccc1)c1ccc(NCCN2CCCCC2)c([N+](=O)[O-])c1 (stereo unspecified)	none
O=C(N/N=C/c1ccc(F)cc1)c1ccc(Br)cc1	none
N#C/C(=C\c1c(N2CCC(C(N)=O)CC2)nc2ccccn2c1=O)C(=O)NCc1ccco1	DNMT1 block 64.0 | DNMT1 inh conf inactive | Beacon interf inactive
C[C@H](CO)N1C[C@H](C)[C@@H](CN(C)S(=O)(=O)c2ccccc2)Oc2ccc(NS(=O)(=O)c3ccccc3)cc2C1=O	none
COc1ccc(-c2cc(=O)c3ccc(O)cc3o2)cc1	none
COc1ccc(/C=C/C(=O)NC(=S)Nc2cc3oc4ccccc4c3cc2OC)cc1	DNMT1 block 57 | DNMT1 inh conf inactive | Beacon interf inactive
CC(C)c1nc2sc3c(SCC(=O)NCc4ccco4)ncnc3c2c2c1CCC2	DNMT1 block 83.2, NadD inh 46.3 | DNMT1 inh conf inactive | Beacon interf inactive
CCc1ccc(-c2nc(NC(=O)c3ccc(OCC(=O)Nc4ccc(F)cc4)c(OC)c3)sc2C)cc1	DNMT1 block 60.8 | DNMT1 inh conf inactive | Beacon interf inactive
CCC1Oc2nc(SC)nnc2-c2ccccc2N1C(=O)c1ccccc1 (stereo unspecified)	DNMT1 block 54 | DNMT1 inh conf inactive | Beacon interf inactive
CC1Sc2ccc(C(=O)N(CCc3ccccc3)Cc3ccccc3)cc2NC1=O (stereo unspecified)	DNMT1 block 83 (no result: Scp1 inh) | DNMT1 inh conf inactive | Beacon interf inactive
CSc1ccc(/C=N/NC(=O)c2cc(O)cc(O)c2)cc1	none
